Laboratory results from PubChem BioAssay AID651723 (Broad Institute, 2012).
Screen size: about 350,000 compounds; about 740 (0.21%) were called active.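 Rule for the calls: active = every replicate reaching activation of at least 50%, whatever the mean replicate activation; inconclusive = replicates that disagree or another doubt; inactive = the rest.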 The full list was thinned out, with actives kept by preference.

Experiment: increased acetylated PGC1a in cells – cell-based, U2OS, AlphaScreen, signal-increasing mode, PGC1a modulator project, primary screen (AID 651723)
Settings: U2OS PGC1a acetylation AlphaScreen, overnight; at 15.6 µM; active compounds read high
Summary of the method: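 Test system: U2OS cells expressing flag-PGC1a plus GCN5; Amount: 7000 U2OS cells per well; Compound: single test concentration per compound; Incubation: compound overnight at 37 °C, each detection step 1 h RT; Signal: AlphaScreen lysate read.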

activation, inactive:
C[C@H](CO)N1C[C@H](C)[C@H](CN(C)Cc2ccc(C(=O)O)cc2)Oc2ncc(-c3ccccc3)cc2C1=O -41.5%
O=C(NC1=CC(=O)c2ccccc2C1=O)c1ccccc1 -80.8%
CC/C(=N\NC(=O)c1ccccc1Cl)c1ccc(Br)s1 -82.8%
CCOC(=O)c1c(-c2ccc(C)cc2C)csc1NC(=O)CSc1nnnn1C -46.2%
CCOCCc1nn2c(=O)cc(CSCC(=O)Nc3cccc(C)c3C)nc2s1 -38.7%
N#Cc1ccc(-c2ccc([C@@H]3[C@H]4CNC[C@@H]3N4Cc3ccc4c(c3)OCO4)cc2)cc1 -48.1%
CCc1ccc(NC(=O)CSc2nnc(-c3cnccn3)n2Cc2ccco2)cc1 -45.6%
NC(=O)N/N=C\c1cccs1 -76.7%
C[C@H](CO)N1C[C@H](C)[C@@H](CN(C)Cc2cccnc2)Oc2cc(C3=CCCC3)ccc2S1(=O)=O -50.5%
CN(C)c1ccc(-n2cccc2/C=N/n2cnnc2)cc1 -55.5%
O=C(Nc1ccc2c(c1)OCO2)N[C@H]1CC[C@H](CCNC(=O)C2CCC2)O[C@@H]1CO -46.2%
CN1CCc2c(sc3c2c(NCc2ccco2)nc2nnnn23)C1 -44.7%
O=S(=O)(O)c1nc2ccccc2n1Cc1ccc(Cl)cc1 -47.2%
N#Cc1ccc(-c2ccc(C3[C@@H]4CN(S(=O)(=O)c5ccc(F)cc5)C[C@H]3N4)cc2)cc1 (stereo not given in full) -58.1%
Cc1cc(C)cc(N(CC(=O)Nc2c(C)n(C)n(-c3ccccc3)c2=O)S(C)(=O)=O)c1 -49.5%
NC(=NC(=O)c1ccccc1)N1CCOCC1 -84.1%
CC(C)NC(=O)Nc1ccc2c(c1)C(=O)N([C@@H](C)CO)C[C@@H](C)[C@H](CN(C)S(=O)(=O)c1ccccc1)OCCCC[C@@H](C)O2 -124%
COc1ccc(-c2cc(=O)c3c(O)cc(O[C@@H]4O[C@H](CO[C@@H]5O[C@@H](C)[C@H](O)[C@@H](O)[C@H]5O)[C@@H](O)[C@H](O)[C@H]4O)cc3o2)cc1O -49.5%
CCOC(=O)c1ccc2[nH]c(C)c(CN3CCN(C)CC3)c(=O)c2c1 -59.3%
COc1ccc(CC(NC(C)=O)C(=O)N2CCN(C(=O)Nc3cccc(Cl)c3)CC2)cc1OC (stereo not given) -50.7%
CCOc1ccccc1CN1CCN(C2CCC2)CC1CCO (stereo not given) -74.8%
Cc1nc2ccccc2c(=O)n1NC(=O)c1ccc(Cl)c([N+](=O)[O-])c1 -44.8%
N#Cc1cccc(NC(=O)COC(=O)c2ccccc2C(=O)c2ccc(Cl)c([N+](=O)[O-])c2)c1 -46.9%
C[C@@H]1CCCCO[C@@H](CN(C)CC2CC2)[C@@H](C)CN([C@H](C)CO)C(=O)c2cc(NC(=O)C3CCCCC3)ccc2O1 -52.5%
O=C(Cc1ccccc1)N1N=C(c2ccncc2)CC1(O)C(F)(F)F (stereo not given) -50%
O=C(Nc1cccc(Cl)c1)c1cncn1-c1ccc(F)cc1 -44.8%
Cc1noc(C)c1S(=O)(=O)Nc1ccc2c(c1)C(=O)N([C@@H](C)CO)C[C@@H](C)[C@@H](CN(C)S(=O)(=O)c1ccccc1)O2 -50.3%
CCOC(=O)CSc1nccc(N(C)C)c1C#N -9.86%
COCCNC(=O)CSc1nc2c(n1-c1ccccc1)CCCC2 -43.7%
CCN(CC)C(=O)c1ccc(O)c(OC)c1 -55.9%
Cc1nc(SCC(=O)NC2CCCC2)[nH]c(=O)c1C -42.3%
S=C1NC(c2ccccc2)=NCN1c1ccc(Br)cc1 -80.9%
Cn1c2c(c(=O)n(C)c1=O)C(c1cccc(F)c1)C(C#N)=C(N)O2 (stereo not given) -80.9%
Cc1cc(C)n(-c2nc(O)cc(=O)[nH]2)n1 -36.3%
CN1OC[C@@H]2CN(S(=O)(=O)c3cccc4ccccc34)[C@H](c3ccc(N4CCCCC4)cc3)C[C@@H]21 -47.9%

activation, active:
CCc1cc2c(N3CCN(c4nnc(CC)s4)CC3)ncnc2s1 53.5%
c1ccc2c(-c3nn4nnnc4c4ccccc34)cccc2c1 71%
CCCCC(=O)Nc1ccc(C(=O)NCCCn2ccnc2)cc1 71.6%
CC(C)CCNc1nc(N2CCCC2)c2c(c1C#N)CCN(C)C2 102%
O=[N+]([O-])c1ccc(C=Nc2ccc(Cl)cc2Cl)s1 68.4%
COc1ccc(C(=O)NN(C)c2nc(-c3ccccc3)cc(C)c2S(C)(=O)=O)cc1 87.7%
CCn1c(/C=C/c2ccc([N+](=O)[O-])o2)nc2ccccc2c1=O 149%
CC(C)(C)c1cc(C(=O)N/N=C/c2ccc([N+](=O)[O-])s2)n[nH]1 80.1%
CCOC(=O)C1=CC[C@@H](c2ccccc2)N(S(=O)(=O)c2ccc(C)cc2)[C@H]1c1ccc(CC)cc1 75.7%
CC(C)C(OC(=O)c1cccs1)C(=O)NC1CCCCC1 (stereo not given) 90.6%
COc1ccc(Oc2c(Cl)cnn(-c3ccccc3)c2=O)cc1 112%
COc1ccc(NC(=O)C2(C)Cc3c(-c4cccc(NC(C)=O)c4)ccnc3O2)cc1 (stereo not given) 71.2%
CC(C)c1cc(C(=O)N/N=C/C(Br)=C/c2ccccc2)n[nH]1 125%
NC(=O)Cc1ccc2c(c1)[nH]c1ccccc12 116%
O=C(CSc1nnc(Cn2cnc3ccccc32)o1)c1ccccc1 59.8%
COc1ccc(N(Cc2cc3cc(OC)ccc3[nH]c2=O)S(C)(=O)=O)cc1 69.9%
Cc1cccc(C2C3=C(CCCC3=O)N=C3c4ccccc4C(=O)C32)c1 (stereo not given) 80%
COc1ccc(C(=O)Nc2nc(-c3ccc(OC)cc3)c(-c3ccc([N+](=O)[O-])cc3)s2)cc1 55.6%
COc1ccc(C2CC(c3cccs3)=NN2c2nc(C)c(C(C)=O)s2)cc1OC (stereo not given) 83.1%
O=C1CN(S(=O)(=O)Cc2ccccc2)C[C@@H]2[C@@H](c3ccc(C#Cc4cccc(F)c4)cc3)[C@@H](CO)N12 60.3%
